One molecule from ChEMBL document CHEMBL4382192, “Discovery of a potent dual ALK and EGFR T790M inhibitor” (Eur J Med Chem, 2017) can be followed below.

Assay [1] concerns the target Casein kinase I isoform alpha-like (Homo sapiens) (UniProt Q8N752). In words: Binding affinity to wild-type human full length CSNK1A1L (M1 to N337 residues) expressed in bacterial expression system assessed as residual binding level at 1 uM by Kinomescan method relative to control.
The target of assay [2] is Protein-tyrosine kinase 6 (Homo sapiens) (UniProt Q13882). As to the kind of experiment: Binding affinity to wild-type human partial length BRK (L166 to T451 residues) expressed in bacterial expression system assessed as residual binding level at 1 uM by Kinomescan method relative to control.
Assay [3] deals with Maternal embryonic leucine zipper kinase (Homo sapiens) (UniProt Q14680). As to the kind of experiment: Binding affinity to wild-type human full length MELK (M1 to V651 residues) expressed in bacterial expression system assessed as residual binding level at 1 uM by Kinomescan method relative to control. Put shortly:
(§1)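 Single-point kinome-wide KINOMEscan binding panel, test compound at 1 μM, run by the provider's standard protocol.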

In assay [4] the target is TGF-beta receptor type-1 (Homo sapiens) (UniProt P36897). As to the kind of experiment: Binding affinity to wild-type human partial length TGFBR1 (D179 to M503 residues) expressed in bacterial expression system assessed as residual binding level at 1 uM by Kinomescan method relative to control.
Assay [5] concerns the target Serine/threonine-protein kinase MARK2 (Homo sapiens) (UniProt Q7KZI7). In words: Binding affinity to wild-type human partial length MARK2 (M1 to R450 residues) expressed in bacterial expression system assessed as residual binding level at 1 uM by Kinomescan method relative to control.
Assay [6] deals with Vascular endothelial growth factor receptor 3 (Homo sapiens) (UniProt P35916). In words: Binding affinity to wild-type human partial length FLT4 (E821 to E1196 residues) expressed in bacterial expression system assessed as residual binding level at 1 uM by Kinomescan method relative to control.
The target in assay [7] is Casein kinase I isoform epsilon (Homo sapiens) (UniProt P49674). In words: Binding affinity to wild-type human full length CSNK1E (M1 to K416 residues) expressed in bacterial expression system assessed as residual binding level at 1 uM by Kinomescan method relative to control.
Assay [8] deals with Serine/threonine-protein kinase 32C (Homo sapiens) (UniProt Q86UX6). As to the kind of experiment: Binding affinity to wild-type human partial length YANK3 (M68 to G486 residues) expressed in bacterial expression system assessed as residual binding level at 1 uM by Kinomescan method relative to control.
The target of assay [9] is Myotonin-protein kinase (Homo sapiens) (UniProt Q09013). In words: Binding affinity to wild-type human partial length DMPK (V47 to V415 residues) expressed in bacterial expression system assessed as residual binding level at 1 uM by Kinomescan method relative to control.
The target in assay [10] is Mitogen-activated protein kinase 12 (Homo sapiens) (UniProt P53778). In words: Binding affinity to wild-type human full length p38-gamma (M1 to L367 residues) expressed in mammalian expression system assessed as residual binding level at 1 uM by Kinomescan method relative to control.
For assay [11], the system named is Receptor-type tyrosine-protein kinase FLT3 (Homo sapiens), P36888 [N841I]. In words: Binding affinity to human partial length FLT3 N841I mutant (V592 to Y969 residues) expressed in bacterial expression system assessed as residual binding level at 1 uM by Kinomescan method relative to control. A digest of the protocol: (§2)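 Kinome-wide selectivity panel run by the KINOMEscan method, with the test compound at a single concentration of 1 μM. Wild-type and mutant kinases were profiled in the same screen.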

Assay [12] has as its target Serine/threonine-protein kinase B-raf (Homo sapiens) (UniProt P15056). As to the kind of experiment: Binding affinity to wild-type human partial length BRAF (S429 to E741 residues) expressed in mammalian expression system assessed as residual binding level at 1 uM by Kinomescan method relative to control.
The target in assay [13] is Serine/threonine-protein kinase ULK3 (Homo sapiens) (UniProt Q6PHR2). In words: Binding affinity to wild-type human partial length ULK3 (M1 to Q290 residues) expressed in mammalian expression system assessed as residual binding level at 1 uM by Kinomescan method relative to control.
Assay [14] concerns Mast/stem cell growth factor receptor Kit (Homo sapiens), P10721 [V559D]. As to the kind of experiment: Binding affinity to human partial length KIT V559D mutant (Y545 to D952 residues) expressed in bacterial expression system assessed as residual binding level at 1 uM by Kinomescan method relative to control. A digest of the protocol: as §2
Assay [15] has as its target Mitogen-activated protein kinase 1 (Homo sapiens) (UniProt P28482). As to the kind of experiment: Binding affinity to wild-type human full length ERK2 (M1 to S360 residues) expressed in bacterial expression system assessed as residual binding level at 1 uM by Kinomescan method relative to control. Put shortly: as §1
The target in assay [16] is Ankyrin repeat and protein kinase domain-containing protein 1 (Homo sapiens) (UniProt Q8NFD2). As to the kind of experiment: Binding affinity to wild-type human partial length ANKK1 (M1 to A305 residues) expressed in mammalian expression system assessed as residual binding level at 1 uM by Kinomescan method relative to control.
The subject of assay [17] is Mast/stem cell growth factor receptor Kit (Homo sapiens), P10721 [D816H]. In words: Binding affinity to human partial length KIT D816H mutant (I571 to D952 residues) expressed in mammalian expression system assessed as residual binding level at 1 uM by Kinomescan method relative to control. Put shortly:
as §2

In assay [18] the target is Cyclin-dependent kinase 5 (Homo sapiens) (UniProt Q00535). As to the kind of experiment: Binding affinity to wild-type human full length CDK5 (M1 to P292 residues) expressed in bacterial expression system assessed as residual binding level at 1 uM by Kinomescan method relative to control.
Assay [19] relates to Receptor-type tyrosine-protein kinase FLT3 (Homo sapiens), P36888 [D835V]. As to the kind of experiment: Binding affinity to human partial length FLT3 D835V mutant (V592 to Y969 residues) expressed in bacterial expression system assessed as residual binding level at 1 uM by Kinomescan method relative to control. A digest of the protocol: as §2
In assay [20] the target is Serine/threonine-protein kinase Nek7 (Homo sapiens) (UniProt Q8TDX7). As to the kind of experiment: Binding affinity to wild-type human full length NEK7 (M1 to S302 residues) expressed in bacterial expression system assessed as residual binding level at 1 uM by Kinomescan method relative to control. A digest of the protocol: as §1
The target in assay [21] is Tyrosine-protein kinase ABL2 (Homo sapiens) (UniProt P42684). As to the kind of experiment: Binding affinity to wild-type human ABL2 (A248 to G542 residues) expressed in bacterial expression system assessed as residual binding level at 1 uM by Kinomescan method relative to control. Put shortly: as §2
The target of assay [22] is Ribosomal protein S6 kinase alpha-1 (Homo sapiens) (UniProt Q15418). As to the kind of experiment: Binding affinity to wild-type human partial length N-terminal RSK1 Kinase domain 1 (M1 to E388 residues) expressed in bacterial expression system assessed as residual binding level at 1 uM by Kinomescan method relative to control.
For assay [23], the target named is Serine/threonine-protein kinase LATS2 (Homo sapiens) (UniProt Q9NRM7). As to the kind of experiment: Binding affinity to wild-type human partial length LATS2 (Q641 to V1088 residues) expressed in mammalian expression system assessed as residual binding level at 1 uM by Kinomescan method relative to control.
Assay [24] addresses Protein-tyrosine kinase 2-beta (Homo sapiens) (UniProt Q14289). In words: Binding affinity to wild-type human full length PYK2 (M1 to E967 residues) expressed in bacterial expression system assessed as residual binding level at 1 uM by Kinomescan method relative to control. Put shortly: as §1

Sequence of Mitogen-activated protein kinase 1 (Homo sapiens) (P28482 whole entry, the tested form may be a part): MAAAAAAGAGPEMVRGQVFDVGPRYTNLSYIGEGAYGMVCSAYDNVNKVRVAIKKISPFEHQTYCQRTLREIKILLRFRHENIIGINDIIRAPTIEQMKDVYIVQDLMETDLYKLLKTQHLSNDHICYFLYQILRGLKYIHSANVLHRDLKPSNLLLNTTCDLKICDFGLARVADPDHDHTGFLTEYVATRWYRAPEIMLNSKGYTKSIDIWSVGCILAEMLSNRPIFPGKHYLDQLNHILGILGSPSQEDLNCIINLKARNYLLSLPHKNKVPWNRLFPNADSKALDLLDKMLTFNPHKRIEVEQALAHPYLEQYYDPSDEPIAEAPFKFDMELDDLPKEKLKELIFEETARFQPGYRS
Sequence of Mitogen-activated protein kinase 12 (Homo sapiens) (P53778 whole entry, the tested form may be a part): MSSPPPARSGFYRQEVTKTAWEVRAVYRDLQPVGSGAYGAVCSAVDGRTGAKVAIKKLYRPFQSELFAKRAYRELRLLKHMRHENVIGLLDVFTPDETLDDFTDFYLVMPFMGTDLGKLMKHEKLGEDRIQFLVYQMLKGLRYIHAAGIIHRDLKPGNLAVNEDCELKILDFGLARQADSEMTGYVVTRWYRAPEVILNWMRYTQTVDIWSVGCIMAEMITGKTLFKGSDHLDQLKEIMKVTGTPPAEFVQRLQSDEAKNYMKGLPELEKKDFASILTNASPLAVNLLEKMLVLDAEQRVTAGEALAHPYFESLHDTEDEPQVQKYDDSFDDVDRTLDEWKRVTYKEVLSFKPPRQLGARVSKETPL
Sequence of Ankyrin repeat and protein kinase domain-containing protein 1 (Homo sapiens) (Q8NFD2 whole entry, the tested form may be a part): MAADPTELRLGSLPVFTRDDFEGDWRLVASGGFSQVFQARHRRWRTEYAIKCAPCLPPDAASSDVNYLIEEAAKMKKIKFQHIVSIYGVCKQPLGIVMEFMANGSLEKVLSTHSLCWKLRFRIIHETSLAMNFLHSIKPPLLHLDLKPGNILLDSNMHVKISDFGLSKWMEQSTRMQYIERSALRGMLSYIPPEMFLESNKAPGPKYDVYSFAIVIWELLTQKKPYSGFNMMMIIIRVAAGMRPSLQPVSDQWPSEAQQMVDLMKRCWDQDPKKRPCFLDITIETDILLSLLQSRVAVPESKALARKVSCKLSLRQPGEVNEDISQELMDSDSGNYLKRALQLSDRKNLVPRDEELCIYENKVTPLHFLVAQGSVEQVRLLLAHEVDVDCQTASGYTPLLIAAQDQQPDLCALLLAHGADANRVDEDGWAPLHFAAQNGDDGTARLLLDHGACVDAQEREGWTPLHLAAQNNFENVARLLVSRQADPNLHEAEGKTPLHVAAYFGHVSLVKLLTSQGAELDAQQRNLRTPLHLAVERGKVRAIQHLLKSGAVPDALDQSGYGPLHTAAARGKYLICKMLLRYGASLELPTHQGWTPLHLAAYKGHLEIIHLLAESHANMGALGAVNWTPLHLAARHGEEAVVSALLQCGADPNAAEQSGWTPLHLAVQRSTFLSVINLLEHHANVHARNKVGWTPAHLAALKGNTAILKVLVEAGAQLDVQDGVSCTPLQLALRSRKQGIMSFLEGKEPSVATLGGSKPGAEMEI
Sequence of Protein-tyrosine kinase 6 (Homo sapiens) (Q13882 whole entry, looked up, the tested form may be a part): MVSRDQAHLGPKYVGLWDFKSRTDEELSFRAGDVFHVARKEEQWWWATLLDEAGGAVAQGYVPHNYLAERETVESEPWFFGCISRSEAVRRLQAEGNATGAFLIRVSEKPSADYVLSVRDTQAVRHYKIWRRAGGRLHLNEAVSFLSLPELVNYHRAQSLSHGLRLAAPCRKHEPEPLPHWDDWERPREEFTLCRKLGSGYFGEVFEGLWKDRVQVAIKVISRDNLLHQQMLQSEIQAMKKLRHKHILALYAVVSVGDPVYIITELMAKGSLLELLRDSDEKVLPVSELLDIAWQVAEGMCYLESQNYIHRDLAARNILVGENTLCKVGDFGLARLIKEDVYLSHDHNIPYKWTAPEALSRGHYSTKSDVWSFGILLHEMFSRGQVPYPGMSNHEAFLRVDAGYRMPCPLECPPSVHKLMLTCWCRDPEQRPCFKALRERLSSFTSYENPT
Sequence of Cyclin-dependent kinase 5 (Homo sapiens) (Q00535 whole entry, looked up, the tested form may be a part): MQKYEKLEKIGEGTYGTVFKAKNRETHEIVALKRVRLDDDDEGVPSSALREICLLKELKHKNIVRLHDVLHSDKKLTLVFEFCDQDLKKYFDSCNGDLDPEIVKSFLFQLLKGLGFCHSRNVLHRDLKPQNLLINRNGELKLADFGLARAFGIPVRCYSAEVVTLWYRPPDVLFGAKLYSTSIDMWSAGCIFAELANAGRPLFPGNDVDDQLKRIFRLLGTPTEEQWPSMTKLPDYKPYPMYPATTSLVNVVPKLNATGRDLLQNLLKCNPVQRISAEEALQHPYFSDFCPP
Sequence of Serine/threonine-protein kinase MARK2 (Homo sapiens) (Q7KZI7 whole entry, the tested form may be a part): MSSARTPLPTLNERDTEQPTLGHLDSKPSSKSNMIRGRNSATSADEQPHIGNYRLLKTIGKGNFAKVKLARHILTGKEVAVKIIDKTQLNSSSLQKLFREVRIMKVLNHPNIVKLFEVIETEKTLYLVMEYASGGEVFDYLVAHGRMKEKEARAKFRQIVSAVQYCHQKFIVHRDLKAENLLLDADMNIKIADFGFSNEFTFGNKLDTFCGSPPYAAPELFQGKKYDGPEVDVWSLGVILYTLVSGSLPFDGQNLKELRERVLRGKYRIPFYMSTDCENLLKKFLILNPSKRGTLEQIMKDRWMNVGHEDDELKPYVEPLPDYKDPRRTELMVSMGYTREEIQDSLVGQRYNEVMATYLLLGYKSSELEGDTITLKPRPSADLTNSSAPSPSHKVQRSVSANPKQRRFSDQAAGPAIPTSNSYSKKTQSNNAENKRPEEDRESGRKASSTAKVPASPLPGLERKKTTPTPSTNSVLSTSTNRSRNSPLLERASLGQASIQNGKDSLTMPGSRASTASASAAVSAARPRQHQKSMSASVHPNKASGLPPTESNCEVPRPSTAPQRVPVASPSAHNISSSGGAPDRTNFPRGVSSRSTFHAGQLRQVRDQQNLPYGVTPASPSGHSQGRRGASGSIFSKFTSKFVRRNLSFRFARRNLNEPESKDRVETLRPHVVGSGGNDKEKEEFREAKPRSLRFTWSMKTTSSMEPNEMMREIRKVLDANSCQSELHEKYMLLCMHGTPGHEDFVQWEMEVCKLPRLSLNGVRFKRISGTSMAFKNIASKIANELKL
Sequence of Maternal embryonic leucine zipper kinase (Homo sapiens) (Q14680 whole entry, looked up, the tested form may be a part): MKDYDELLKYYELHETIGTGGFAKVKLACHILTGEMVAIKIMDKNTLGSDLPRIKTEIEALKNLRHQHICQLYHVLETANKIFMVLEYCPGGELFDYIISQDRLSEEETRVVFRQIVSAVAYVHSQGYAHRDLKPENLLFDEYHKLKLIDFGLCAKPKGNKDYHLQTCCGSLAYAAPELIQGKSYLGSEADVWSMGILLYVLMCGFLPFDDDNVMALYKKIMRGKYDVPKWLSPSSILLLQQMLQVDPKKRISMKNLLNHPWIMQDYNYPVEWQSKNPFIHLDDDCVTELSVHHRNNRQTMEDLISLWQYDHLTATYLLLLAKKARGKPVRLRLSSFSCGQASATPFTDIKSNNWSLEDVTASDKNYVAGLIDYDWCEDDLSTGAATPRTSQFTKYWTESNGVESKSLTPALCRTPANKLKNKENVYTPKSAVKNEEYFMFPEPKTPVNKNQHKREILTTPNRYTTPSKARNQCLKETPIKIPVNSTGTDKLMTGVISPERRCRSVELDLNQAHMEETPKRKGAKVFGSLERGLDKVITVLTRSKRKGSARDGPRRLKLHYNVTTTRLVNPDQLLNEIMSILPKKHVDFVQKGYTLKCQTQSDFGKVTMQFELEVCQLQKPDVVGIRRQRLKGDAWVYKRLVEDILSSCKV
Sequence of Vascular endothelial growth factor receptor 3 (Homo sapiens) (P35916 whole entry, the tested form may be a part, canonical isoform): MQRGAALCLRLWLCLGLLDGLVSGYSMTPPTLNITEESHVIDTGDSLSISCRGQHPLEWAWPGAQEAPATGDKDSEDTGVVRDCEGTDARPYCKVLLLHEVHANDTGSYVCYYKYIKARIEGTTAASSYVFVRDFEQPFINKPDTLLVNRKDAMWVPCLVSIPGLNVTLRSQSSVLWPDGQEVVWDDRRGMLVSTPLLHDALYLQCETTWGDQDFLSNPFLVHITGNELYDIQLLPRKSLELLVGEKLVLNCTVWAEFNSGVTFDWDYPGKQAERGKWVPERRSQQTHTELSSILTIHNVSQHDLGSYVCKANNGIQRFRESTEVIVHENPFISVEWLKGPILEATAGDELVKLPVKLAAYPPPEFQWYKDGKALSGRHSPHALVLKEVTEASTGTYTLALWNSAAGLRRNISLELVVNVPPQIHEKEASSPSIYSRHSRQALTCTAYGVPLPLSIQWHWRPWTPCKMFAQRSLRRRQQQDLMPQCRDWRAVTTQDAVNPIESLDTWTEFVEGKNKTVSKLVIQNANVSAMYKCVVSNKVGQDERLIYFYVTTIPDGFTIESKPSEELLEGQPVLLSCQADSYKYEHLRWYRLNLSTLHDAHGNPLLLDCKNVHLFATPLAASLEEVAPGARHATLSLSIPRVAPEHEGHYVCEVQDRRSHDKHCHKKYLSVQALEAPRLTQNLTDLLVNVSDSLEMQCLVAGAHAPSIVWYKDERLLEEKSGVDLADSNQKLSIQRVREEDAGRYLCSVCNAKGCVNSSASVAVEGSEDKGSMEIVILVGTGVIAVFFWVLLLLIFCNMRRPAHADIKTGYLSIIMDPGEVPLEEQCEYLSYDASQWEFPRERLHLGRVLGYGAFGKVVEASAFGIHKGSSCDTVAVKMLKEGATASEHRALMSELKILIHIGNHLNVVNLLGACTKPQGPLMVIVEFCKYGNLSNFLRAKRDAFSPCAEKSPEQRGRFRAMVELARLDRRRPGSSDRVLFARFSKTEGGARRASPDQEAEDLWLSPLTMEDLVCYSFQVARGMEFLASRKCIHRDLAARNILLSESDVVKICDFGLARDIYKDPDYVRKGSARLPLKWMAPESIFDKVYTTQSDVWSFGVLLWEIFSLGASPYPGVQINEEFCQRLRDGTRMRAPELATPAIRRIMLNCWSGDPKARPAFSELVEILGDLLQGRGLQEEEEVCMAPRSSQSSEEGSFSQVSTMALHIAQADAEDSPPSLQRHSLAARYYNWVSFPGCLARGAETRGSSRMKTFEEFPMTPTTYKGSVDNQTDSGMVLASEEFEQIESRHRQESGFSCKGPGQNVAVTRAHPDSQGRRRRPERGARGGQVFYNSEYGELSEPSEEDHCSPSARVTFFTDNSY

On to `C=CC(=O)Nc1cc(Nc2ncc(Cl)c(Nc3ccccc3S(=O)(=O)C(C)C)n2)c(OC)cc1N(C)CCN(C)C`, for which the Activity in assay [1] came out at 86%; in assay [2], 0.4%; in assay [3], 54%; in assay [4], 18%; in assay [5] it was 57%; in assay [6] it was 36%. In addition, the Activity in [7] stood at 100%; in [8], 13%; in [9], 91%; in assay [10], 56%; in assay [11] it was 6.8%; in assay [12] it was 95%. For the same molecule, the Activity was 7.7% in [13]; 31% in assay [14]; 68% in [15]; 39% in [16]; 41% in [17]; 85% in [18]. Besides, the Activity in assay [19] was found to be 2.4%; in assay [20], 72%; in [21] it was 50%; in assay [22], 4.3%; in assay [23] it was 74%; in [24] it was 0.5%.
